# Assay results reported in ChEMBL document CHEMBL1146501, “Microbial transformation of isosteviol and inhibitory effects on Epstein-Barr virus activation of the transformation products” (J Nat Prod, 2004).
# Experiments:
# Format in all cases: cell-based
# Raji [1] = assay: Inhibition of 12-O-tetradecanoylphorbol-13-acetate-induced EBV-early antigen activation in human Raji cells assessed as EA activation at 1000 molar ratio after 48 hrs relative to TPA; set-up: scale not given: the % may be the effect or the level left; settings: human gammaherpesvirus 4
# How it was run: (§1)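 EBV genome-carrying nonproducer Raji lymphoblastoid cells grown in 10% FBS RPMI 1640. Cells were incubated at 37 °C for 48 h with n-butyric acid (4 mM) and TPA (32 pmol, 20 ng/mL) in DMSO, plus test compound in DMSO. Smears were stained with EA-positive nasopharyngeal carcinoma patient sera and read by indirect immunofluorescence, counting ≥500 cells per assay, run twice. Average EA induction is expressed relative to butyrate+TPA control.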
# Raji [2] = assay: Inhibition of 12-O-tetradecanoylphorbol-13-acetate-induced EBV-early antigen activation in human Raji cells assessed as EA activation at 500 molar ratio after 48 hrs relative to TPA; set-up: scale not given: the % may be the effect or the level left; settings: human gammaherpesvirus 4; how it was run: as §1
# Raji [3] = assay: Inhibition of 12-O-tetradecanoylphorbol-13-acetate-induced EBV-early antigen activation in human Raji cells assessed as EA activation at 10 molar ratio after 48 hrs relative to TPA; set-up: scale not given: the % may be the effect or the level left; settings: human gammaherpesvirus 4; how it was run: as §1
# Raji [4] = assay: Inhibition of 12-O-tetradecanoylphorbol-13-acetate-induced EBV-early antigen activation in human Raji cells assessed as EA activation at 100 molar ratio after 48 hrs relative to TPA; set-up: scale not given: the % may be the effect or the level left; settings: human gammaherpesvirus 4; how it was run: as §1
# [5] = Cytotoxicity against human Raji cells assessed as cell viability at 1000 molar ratio by trypan blue assay; settings: read-out: Activity
Structure (SMILES),Activity (Raji [1]) [%],Activity (Raji [2]) [%],Activity (Raji [3]) [%],Activity (Raji [4]) [%],viability at 1000 molar ratio [5] [%]
C[C@@]12CCC[C@@](C)(C(=O)O)[C@H]1CC[C@@]13CC(=O)[C@@](CO)(CC[C@H]12)C3,8.2,42.6,95.7,77,60
C[C@@]12CC[C@H]3[C@]4(C)CCC[C@@](C)(C(=O)O)[C@H]4C[C@H](O)[C@]3(CC1=O)C2,6.9,41.7,94.6,76.3,60
C[C@@]12CCC[C@@](C)(C(=O)O)[C@H]1CC[C@]13CC(=O)[C@](C)(C1)[C@H](O)C[C@H]32,5.7,40,93.2,75.1,60
C[C@@]12C[C@H](O)[C@@H]3[C@@](CC[C@H]4[C@@]3(C)CCC[C@@]4(C)C(=O)O)(CC1=O)C2,4,39.8,91,74.1,60
C=C1C[C@@]23CC[C@H]4[C@@](C)(CCC[C@@]4(C)C(=O)O[C@@H]4O[C@H](CO)[C@@H](O)[C@H](O)[C@H]4O)[C@@H]2CC[C@]1(O[C@@H]1O[C@H](CO)[C@@H](O)[C@H](O)[C@H]1O[C@@H]1O[C@H](CO)[C@@H](O)[C@H](O)[C@H]1O)C3 [STEVIOSIDE],12.5,46.2,100,78.9,60
C[C@@]12CC[C@@H]3[C@@](CC[C@H]4[C@@]3(C)CCC[C@@]4(C)C(=O)O)(CC1=O)C2 [ISOSTEVIOL],12.3,46.7,98.8,80,60
C[C@@]12CC[C@@H]3[C@@](CC1=O)(C2)C(=O)C[C@H]1[C@@]3(C)CCC[C@@]1(C)C(=O)O,7.4,35.1,94.5,72.3,60
CC1=C(/C=C/C(C)=C/C=C/C(C)=C/C=C/C=C(C)/C=C/C=C(C)/C=C/C2=C(C)CCCC2(C)C)C(C)(C)CCC1,8.6,–,100,–,–
